# Data from PMC10348038 (Journal of Enzyme Inhibition and Medicinal Chemistry, 2023).
# Columns and labels:
# PD-1/PD-L1 interaction = PD-1/PD-L1 interaction (Homo sapiens, UniProt Q9NZQ7); assay: HTRF PD1/PD-L1 binding assay; conditions: IC50 against the PD-1/PD-L1 interaction
# A549 = assay: CCK-8 cell viability assay, A549; type: cell-based; conditions: Homo sapiens, A549, 60 h, read-out: IC50 A549
# Summary of the method: (§1)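 Cells grown in DMEM or RPMI-1640 with 10% FBS and 1% penicillin-streptomycin at 37 °C, 5% CO2. Seeded in 96-well plates at densities suited to each line's growth rate and settled 8 h, then exposed 60 h to test compound at 0, 1, 2, 4, 8, 16 and 32 μM from 10 mM DMSO stocks. […] CCK-8 added for 0.5–1 h, OD read at 450 nm, viability normalised to control; mean ± SEM, n = 3.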
# MDA-MB-231 cells [1] = assay: CCK-8 cell viability assay, MDA-MB-231; type: cell-based; conditions: Homo sapiens, MDA-MB-231, 60 h, read-out: IC50 MDA-MB-231
# Summary of the method: as §1
# p-mTOR = assay: Western blot of mTOR phosphorylation in MDA-MB-231 cells; type: cell-based; conditions: 4 μM, 48 h, MDA-MB-231, Western blot
# Summary of the method: (§2)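 MDA-MB-231 cells exposed to test compound at 1, 2 and 4 μM for 48 h. Lysates run on SDS-PAGE and transferred to PVDF. Membranes blocked 2 h in 5% BSA/TBST, then probed overnight at 4 °C with antibodies to AKT, p-AKT, mTOR and p-mTOR (1:1000). Mean ± SEM, n = 3.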
# MRC-5 cells = assay: CCK-8 cell viability assay, normal MRC-5 cells; type: cell-based; conditions: for IC50: Homo sapiens, MRC5, 60 h, read-out: IC50 MRC-5
# Summary of the method: as §1
# p-AKT1 (Ser473) = assay: Western blot of AKT phosphorylation in MDA-MB-231 cells; type: cell-based; conditions: 4 μM, 48 h, MDA-MB-231, Western blot
# Summary of the method: as §2
# MDA-MB-231 cells [2] = assay: Wound healing assay; type: cell-based
# MDA-MB-231 cells [3] = assay: Flow cytometry apoptosis analysis; type: cell-based; conditions: 48 h
# MCF-7 = assay: CCK-8 cell viability assay, MCF-7; type: cell-based; conditions: Homo sapiens, MCF7, 60 h, read-out: IC50 MCF-7
# Summary of the method: as §1
# MDA-MB-231 tumour = assay: MDA-MB-231 tumour-bearing nude mouse model; type: in vivo, BALB/c nude mice; conditions: intraperitoneal, every 2 days, nine administrations, nude mice
# Summary of the method: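 Female BALB/c nude mice. MDA-MB-231 cells (within 10 passages) in PBS:Matrigel 1:1 at 3 × 10^7 cells/mL, 100 μL injected subcutaneously into the axilla. From about 200 mm3, test compound given intraperitoneally every 2 days in normal saline with 30% PEG400; cyclophosphamide as comparator. Tumour volume by callipers as length × width² × 0.5. Study ended when control tumours reached 1500 mm3. Tumours excised and weighed; inhibition rate from treated versus control tumour weight.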
# PD-L1 mRNA = assay: qPCR of PD-L1 mRNA in MDA-MB-231 cells; type: cell-based; conditions: MDA-MB-231, 48 h
# MDA-MB-231 cells [4] = assay: Colony formation assay; type: cell-based; conditions: for Clone formation, result in words: positive controls, BMS-202 at 1 µM
# Summary of the method: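 MDA-MB-231 seeded at 500 cells/well in 6-well plates, in triplicate. […] Medium renewed every three days. At two weeks: PBS washes, 15 min fixation in 4% paraformaldehyde, 1% crystal violet stain. Colonies of more than 500 cells counted by image analysis; mean ± SEM, n = 3.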
# HCC827 = assay: CCK-8 cell viability assay, HCC827; type: cell-based; conditions: Homo sapiens, HCC827, 60 h, read-out: IC50 HCC827
# Summary of the method: as §1
# PD-L1 = PD-L1 (Homo sapiens, UniProt Q9NZQ7); assay: Western blot of PD-L1 protein expression in MDA-MB-231 cells; type: cell-based; conditions: MDA-MB-231, 48 h, 1, 2 and 4 μM
# Summary of the method: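 MDA-MB-231 cells treated 48 h with test compound at 1, 2 and 4 μM, BMS202 as positive control; in a further arm, 4 μM with or without GSK-3β inhibitor (40 nM) for 48 h. Lysates separated by SDS-PAGE, transferred to PVDF, blocked 2 h in 5% BSA/TBST, probed overnight at 4 °C with anti-PD-L1 (1:1000). Mean ± SEM, n = 3.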
# Chain of PD-1/PD-L1 interaction (Q9NZQ7 19-238 limits assumed): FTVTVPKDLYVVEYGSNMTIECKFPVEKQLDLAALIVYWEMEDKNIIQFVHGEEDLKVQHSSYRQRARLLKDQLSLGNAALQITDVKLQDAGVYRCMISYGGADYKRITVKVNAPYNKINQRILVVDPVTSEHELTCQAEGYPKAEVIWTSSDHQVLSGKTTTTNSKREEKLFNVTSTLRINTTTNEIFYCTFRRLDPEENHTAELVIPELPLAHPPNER
# Chain of PD-L1 (Q9NZQ7 19-290): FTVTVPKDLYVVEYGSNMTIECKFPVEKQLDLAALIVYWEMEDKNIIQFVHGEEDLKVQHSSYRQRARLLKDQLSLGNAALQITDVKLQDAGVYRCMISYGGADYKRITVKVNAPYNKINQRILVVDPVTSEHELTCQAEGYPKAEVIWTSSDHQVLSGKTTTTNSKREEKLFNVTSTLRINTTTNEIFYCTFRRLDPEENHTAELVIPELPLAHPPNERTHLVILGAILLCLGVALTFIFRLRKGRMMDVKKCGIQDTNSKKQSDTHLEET
smiles,measurement,setting,value
"N#Cc1cccc(COc2cc(OCc3cccc(-c4cc(F)ccc4F)c3F)ccc2CNCCO)c1 [7b-2, 3-[2-[(2-Hydroxy-ethylamino)-methyl]-5-(2,2',5'-trifluoro-biphenyl-3-ylmethoxy)-phenoxymethyl]-benzonitrile]",IC50,PD-1/PD-L1 interaction,< 1000 nM
"N#Cc1cncc(COc2cc(OCc3cccc(-c4cc(F)ccc4F)c3F)ccc2CNCCO)c1 [7b-4, 5-[2-[(2-Hydroxy-ethylamino)-methyl]-5-(2,2',5'-trifluoro-biphenyl-3-ylmethoxy)-phenoxymethyl]-nicotinonitrile]",IC50,PD-1/PD-L1 interaction,< 1000 nM
"Cc1c(COc2ccc(CNCCN)c(OCc3ccccc3)c2)cccc1-c1ccccc1F [12j-4, N^1-[2-Benzyloxy-4-(2'-fluoro-2-methyl-biphenyl-3-ylmethoxy)-benzyl]-ethane-1,2-diamine]",IC50,A549,7.79 ± 0.69 µM
same,IC50,MDA-MB-231 cells [1],2.68 ± 0.27 µM
same,Inhibition rate of phosphorylated mTOR expression,p-mTOR,40%
same,IC50,MRC-5 cells,10.3 ± 0.12 µM
same,IC50 against MRC-5 cells relative to IC50 against MDA-MB-231 cells,MRC-5 cells; selectivity normal vs cancer cells,3.83 fold
same,Inhibition rate of AKT type I phosphorylated form expression,p-AKT1 (Ser473),90%
same,inhibition at 1 µM,"MDA-MB-231 cells [2]; Homo sapiens, MDA-MB-231, read-out: Migration inhibition rate",50%
same,Apoptotic ratio,MDA-MB-231 cells [3]; 4 μM,exceeded 40.42%
same,IC50,MCF-7,4.71 ± 0.44 µM
same,Tumour inhibition rate,MDA-MB-231 tumour; 10 mg/kg,39.04%
same,Tumour inhibition rate,MDA-MB-231 tumour; 20 mg/kg,62.54%
same,"PD-L1 mRNA, result in words",PD-L1 mRNA,decreased
same,MDA-MB-231 cells' proliferation rate (clone formation),"MDA-MB-231 cells [4]; 1 µM, treated 24 h, colonies after two weeks",40%
same,IC50,HCC827,3.24 ± 0.09 µM
same,"PD-L1 protein expression, result in words",PD-L1,down-regulated
"COc1c(COc2ccc(CN[C@H](CO)C(=O)O)c(OCc3cncc(C#N)c3)c2)cccc1-c1ccccc1F [13h-1, N-[2–(5-Cyano-pyridin-3-ylmethoxy)-4-(2'-fluoro-2-methoxy-biphenyl-3-ylmethoxy)-benzyl]-D-serine]",IC50,A549,7.27 ± 0.71 µM
same,IC50,MDA-MB-231 cells [1],4.67 ± 0.79 µM
same,IC50,MRC-5 cells,9.31 ± 0.16 µM
same,IC50,MCF-7,4.81 ± 0.45 µM
same,IC50,HCC827,6.16 ± 0.76 µM
"COc1c(COc2cc(OCc3cccc(C#N)c3)c(CNCCO)cc2Cl)cccc1-c1ccccc1F [13h-3, 3-{4-Chloro-5–(2'-fluoro-2-methoxy-biphenyl-3-ylmethoxy)-2-[(2-hydroxy-ethylamino)-methyl]-phenoxymethyl}-benzonitrile]",IC50,A549,13.5 ± 0.86 µM
same,IC50,MDA-MB-231 cells [1],4.96 ± 0.82 µM
same,IC50,MRC-5 cells,11.1 ± 0.2 µM
same,IC50,MCF-7,5.52 ± 0.57 µM
same,IC50,HCC827,5.65 ± 0.56 µM
"COc1nc(OCc2cccc(-c3ccccc3)c2C)ccc1CNCCNC(C)=O [BMS-202, reference compound]","Migration inhibition, result in words","MDA-MB-231 cells [2]; MDA-MB-231, positive control",can hardly inhibit the cancer cells’ migration
same,"Clone formation, result in words",MDA-MB-231 cells [4],scarce inhibition activity
"CC(=O)O[C@H]1C(=O)[C@@]2(C)[C@H]([C@H](OC(=O)c3ccccc3)[C@]3(O)C[C@H](OC(=O)[C@H](O)[C@@H](NC(=O)c4ccccc4)c4ccccc4)C(C)=C1C3(C)C)[C@]1(OC(C)=O)CO[C@@H]1C[C@@H]2O [paclitaxel, reference compound]",Tumour cell apoptosis,MDA-MB-231 cells [3]; 1 μM,approximately 60%
same,"Clone formation, result in words",MDA-MB-231 cells [4],Few colonies can be observed
